Most compounds without a hit are left out; they make up all but 1.3% or so of the library.
sPLA2-III inh = Inhibits HGIII-sPLA2 liposome hydrolysis, primary screen; Q9NZ20; QFRET BODIPY PC-A2 liposome hydrolysis, fluorescence; inhibition, % at 12.2 µM; 370,000 compounds, 0.56% hits;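 active = inhibition above mean plus 3 SD of compounds lying within the high and low control bounds, cut at about 19% in these data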;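 note: 0% = median of test compound wells and 100% = no enzyme DMSO wells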
Target sequence (Q9NZ20 whole entry, looked up): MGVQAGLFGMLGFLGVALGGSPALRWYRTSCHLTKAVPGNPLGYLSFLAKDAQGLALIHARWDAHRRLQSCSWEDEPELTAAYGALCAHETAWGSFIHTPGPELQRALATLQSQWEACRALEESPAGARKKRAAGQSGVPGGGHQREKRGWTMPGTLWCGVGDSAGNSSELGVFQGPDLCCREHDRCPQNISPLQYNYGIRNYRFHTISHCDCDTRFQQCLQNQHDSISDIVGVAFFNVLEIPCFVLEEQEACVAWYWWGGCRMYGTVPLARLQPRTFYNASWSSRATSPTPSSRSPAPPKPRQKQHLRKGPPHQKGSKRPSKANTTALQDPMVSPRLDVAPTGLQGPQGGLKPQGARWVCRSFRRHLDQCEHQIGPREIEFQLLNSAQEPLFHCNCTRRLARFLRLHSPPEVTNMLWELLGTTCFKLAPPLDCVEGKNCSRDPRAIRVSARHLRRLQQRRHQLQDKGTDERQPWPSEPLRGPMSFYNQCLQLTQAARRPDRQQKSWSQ
Efflux pump inh = blocks antifungal efflux pumps in multiplex yeast assay. S. cerevisiae Candida pump triplex, Nile Red efflux. inhibition, % at 10 µM. 330,000 compounds, 0.44% hits;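 active = plate passing quality check with inhibition over a set limit, or well fluorescence over plate mean plus 4 SD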;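 note: Nile Red retained in pooled yeast measured as flow cytometry median fluorescence; 0% = buffer negative control and 100% = Enniatin B positive control; higher means more Nile Red kept so more efflux inhibition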
MT1-MMP act inh = inhibitors of human MT1-MMP activation | P50281 | HT1080 RFP-PRO-GFP cells, GFP/RFP ratio fluorescence, overnight; percent of plate control window, DMSO zero | GFP/RFP ratio change, % at 20 µM | 360,000 compounds, 0.061% hits | AID 651647;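 active = GFP/RFP ratio change of at least 30% with cell ATP level not reduced by more than half and red fluorescence within 50% of control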
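Assay system: HT1080 RFP-PRO-GFP cells | Dosing: 20 µM single dose, 1% DMSO | Incubation: Cells overnight before dosing, compound overnight, 37 °C, 5% CO2 | Evaluation: GFP/RFP fluorescence ratio | Control set: DMSO-only wells and HT1080 RFP-L50D-GFP cell wells as references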
H9c2 TAG inh = inhibitors of triacylglycerol accumulation; 230,000 compounds, 0.66% hits; H9c2 cells, Nile Red lipid (TAG) fluorescence; cells loaded with 200 µM oleic acid; AID 651582; inhibition, % at 12.5 µM;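 active = pattern-corrected inhibition of lipid staining of at least 50% with the nuclear-stain viability signal not falling by more than 50%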;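 note: 0% = DMSO wells and 100% = triacsin C control wells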
Starred values were filed as active, the others as inactive; i = inactive; . = no result shown.

SMILES | sPLA2-III inh | Efflux pump inh | MT1-MMP act inh | H9c2 TAG inh
COc1cc(CNCc2cccs2)ccc1OCc1ccccc1 | -20.2 | -0.1 | 0.7 | .
Cc1c(C(=O)OCC2CCCO2)[nH]c2c1C(=O)CC(c1ccco1)C2 (configuration not stated) | . | 0.0 | 0.1 | 56.2*
Cc1ccc2nc(NC(=O)c3ccccc3F)sc2c1 | -13.0 | 0.0 | 3.1 | 1.6
COc1ccc(Nc2ccc(OC)cc2)cc1 | 17.9 | 0.1 | 37.5* | 45.9
COC(=O)c1ccccc1-c1c2ccc(=N)cc-2oc2cc(N)ccc12 | -494.1 | 115.5* | -12.4 | i
CC(C)c1nc2sc3c(c2c(=O)[nH]1)CC(C)(C)OC3 | 15.1 | 0.2 | -2.2 | .
O=[N+]([O-])c1ccc(NN=CCCc2ccccc2)nc1 | 6.3 | . | . | 9.2
CCN(CC)c1ccc2cc(-c3nnc(-c4ccccc4)o3)c(=O)oc2c1 | -7.6 | 0.3 | -78.3 | -75.1
O=C(O)c1ccc(N/N=C/c2ccc(-c3ccccc3Cl)o2)cc1 | -45.5 | -0.1 | -1.3 | 67.6*
Cc1ccc2c(c1)N(C(=O)CSc1nncn1C)C(C)(C)c1ssc(=S)c1-2 | 24.4* | -0.1 | 2.0 | -15.8
CC(C)C[C@H]1COc2ccc(Cl)cc2S(=O)(=O)N1Cc1cn(Cc2ccc(C(F)(F)F)cc2)nn1 | 5.4 | . | . | .
COc1ccccc1-c1sc2cc3c(cc2c1-c1ccc(OCCN2CCCCC2)cc1)OCO3 | 0.6 | 3.2 | -6.9 | 62.7*
CC1C(O)=C(c2nc3ccccc3[nH]2)C(=N)N1c1ccccc1 (configuration not stated) | 23.2* | -0.1 | 5.0 | .
CCOc1ccccc1NC(=O)CN(c1ccc(OC)cc1)S(=O)(=O)c1c(C)[nH]c(=O)[nH]c1=O | -27.3 | 0.2 | -3.1 | .
CC(=O)/C=N/Nc1ccccc1 | 3.2 | -0.2 | -1.5 | .
CN(C)CCn1c2ccccc2c2nc3ccc([N+](=O)[O-])cc3cc21 | -20.5 | 0.0 | -8.6 | 56.3*
COc1ccc(C)cc1N | 4.0 | . | . | .
COc1ccccc1-c1cc(C(F)(F)F)nc(S(=O)(=O)CCCC(=O)N2CCCCC2C)n1 (configuration not stated) | -1.5 | 0.0 | -14.8 | 67.0*
Brc1ccc(C2Nc3cccc4cccc(c34)N2)s1 | -0.6 | 0.0 | 6.1 | 5.7
Cc1cc(C)c2c(=O)n3c(nc2c1)C(C)NC(=O)c1cccnc1-3 (configuration not stated) | 3.7 | . | 1.3 | 6.2
COc1ccc(NCc2ccc(OC)c(OC)c2)cc1 | . | 7.5* | . | .
CN(Cc1ccc(Cl)s1)C(=O)CCl | 1.8 | -0.1 | 3.4 | 65.4*
Cc1[nH]c2ccccc2c1/C=N/Nc1ccccc1[N+](=O)[O-] | 11.1 | -0.2 | 10.6 | 59.6*
Cc1cc(Cl)ccc1NC(=O)CSc1n[nH]c(N)n1 | 2.0 | -0.3 | 1.1 | 9.2
COc1ccc(OC)c(N)c1 | 7.6 | -0.2 | 36.9* | 17.5
SMILES | sPLA2-III inh | Efflux pump inh | MT1-MMP act inh | H9c2 TAG inh
Cc1cc(C)nc(S/C=C/C(=O)c2ccccc2F)n1 | -0.8 | 0.1 | 9.1 | 75.1*
C[C@@H]1CCCCO[C@H](CN(C)S(=O)(=O)c2ccc(F)cc2)[C@@H](C)CN([C@H](C)CO)C(=O)c2cc(NC(=O)Nc3ccc(C(F)(F)F)cc3)ccc2O1 | -24.1 | . | 0.3 | 45.9
CCOc1ccc(S(=O)(=O)N(CC(=O)NCc2ccncc2)c2ccc(C)cc2)cc1 | -1.8 | -0.1 | 1.5 | .
Cc1c[nH]c2cccc(-c3cc4ccccc4o3)c12 | -40.7 | . | . | .
Nc1ccn([C@@H]2O[C@H](C(=O)N[C@H]3c4ccccc4C[C@H]3O)[C@@H](O)[C@H]2O)c(=O)n1 | 5.2 | . | 2.7 | .
COc1cc(C(=O)N2CCN(c3cccc(C)c3C)CC2)cc(OC)c1OC | -2.5 | 0.0 | 7.9 | 55.7*
COC1CC(N)C2OC(c3ccccc3)OCC2O1 (configuration not stated) | 10.8 | . | -1.9 | 4.9
COC(CNC(=O)[C@H](Cc1ccccc1)NC1(C(=O)NC2CCCCC2)CCCC1)OC | 8.4 | . | . | .
CCS(=O)(=O)NCc1ccc2[nH]c3c(c2c1)CCCC3 | . | 1.3* | . | .
CN(C)c1ccc(/C=C/c2ccc3c4ccccc4ccc3[n+]2-c2ccccc2)cc1 | 43.8* | . | 56.7 | 66.9*
COc1ccc(/C(N)=N/OC(=O)Cc2cccs2)cc1 | -3.1 | 0.0 | 12.2 | .
Cc1cc2ccccc2n2c(SCC(=O)Nc3ccc(S(=O)(=O)N4CCCCC4)cc3)nnc12 | 9.8 | 1.3 | 1.4 | .
CC1CCC(NC(=O)c2cccc(S(=O)(=O)N3CCN(c4ccccc4)CC3)c2)CC1 (configuration not stated) | 5.9 | -0.1 | 2.0 | -8.5
Cc1ccc(N=Nc2ccc(O)c3ncccc23)cc1 | 3.6 | -0.3 | . | 86.9*
CC1=C/C(=N\NC(=S)Nc2cccnc2)CC(C)(C)C1 | 18.0 | . | 6.7 | 53.3*
CC[C@@H](C)[C@H](CN[C@H](CNC)C(C)C)NC[C@@H](C)c1ccc(CC(C)C)cc1 | 13.6 | 0.2 | 1.4 | 126.6*
COc1cc2sc(-c3ccccc3OC)c(-c3ccc(OCCN4CCCCC4)cc3)c2cc1OC | -4.4 | 0.2 | 9.6 | 81.2*
CC(=O)n1cc(N(C(=O)CCl)c2ccccc2)c2ccccc21 | 5.9 | 0.0 | -11.4 | 65.3*
COc1ccc(/C=N/NC(=S)Nc2ccccc2[N+](=O)[O-])cc1O | 20.0* | -0.3 | -1.4 | .
O=C(NCCc1ccc(O)c(O)c1)C1COc2ccccc2O1 (configuration not stated) | -6.6 | 0.0 | 5.7 | .
COCCN=c1scc(-c2cccs2)n1/N=C/c1ccc(O)c(O)c1O | 41.5* | -0.2 | -9.3 | 18.7
O=C(Nc1ccccn1)c1ccc(Cl)c(S(=O)(=O)N2CCc3ccccc32)c1 | -5.3 | 0.0 | 7.7 | 6.9
COc1ccc(-c2cc(C(=O)NNC(=S)NC(=O)c3c(-c4ccccc4)noc3C)[nH]n2)cc1 | 23.8* | -0.1 | -9.6 | 6.8
NC(=O)C1(N2CCCCC2)CCN(S(=O)(=O)c2cc(Cl)ccc2Cl)CC1 | -3.4 | -0.1 | -1.2 | -10.2
COc1cc2c(cc1OC)C1(Nc3c-2c(-c2ccccc2)nn3-c2ccccc2)C(=O)Nc2ccccc21 (configuration not stated) | 0.1 | 1.2* | -11.4 | 32.0
SMILES | sPLA2-III inh | Efflux pump inh | MT1-MMP act inh | H9c2 TAG inh
CCc1nc(NCCCCCO)c2nnn(Cc3ccccc3F)c2n1 | -2.1 | 0.1 | -0.6 | 9.8
CCC[n+]1c2ccccc2cc2ccccc21 | 29.3* | -0.5 | -4.7 | .
COc1ccc2c(c1)OC[C@H]1[C@H]2N2C(=O)c3ccccc3NC(=O)[C@@]2(C)[C@H]1c1ccccc1 | 38.6* | 0.4 | -11.2 | -21.9
Cc1ccc(NC(=O)C(=Cc2ccc(C(=O)O)cc2)C(=O)Nc2ccc(C)cc2C)c(C)c1 | . | -0.1 | -0.9 | 55.8*
COc1ccccc1CNC(=O)c1ccc(OC(C)C)cc1 | 12.1 | -0.1 | 4.0 | .
CC(=O)c1ccc(N=Cc2c(O)n(-c3cc(Cl)ccc3N3CCOCC3)c(=O)c3ccccc23)cc1 | 15.2 | 0.4 | -7.5 | 52.3*
Cn1c(=O)oc2cc(S(=O)(=O)N3CCN(C(=O)C4CCCO4)CC3)ccc21 (configuration not stated) | 2.4 | . | . | .
CC1=C(C(=O)c2ccccc2)C(c2ccc(O)cc2)NC(=S)N1 (configuration not stated) | 8.7 | 0.0 | -10.7 | 9.4
